Measurements collected from several papers.
Compare with care: the assays were run in different laboratories.
Target: Insulin receptor (INSR, Homo sapiens, UniProt P06213)

CS(=O)(=O)NCC[C@H](NC(=O)c1cncc2c1cnn2-c1ccc(F)cc1)c1ccnc(S(C)(=O)=O)c1
remaining binding (cell-free assay, competition with immobilised ligand; 1 µM): 92%

Cc1cnc(Nc2ccc(C(=O)N3CCC(N4CCCC4)CC3)cc2)nc1-c1cc2ccccc2s1
remaining binding (binding, competition with immobilised ligand; 1 µM): 7.8%

CCS(=O)(=O)c1cc2cc(C[C@](O)(CC(C)(C)c3ccc(F)cc3C(N)=O)C(F)(F)F)[nH]c2cn1
remaining binding (cell-free assay, competition with immobilised ligand; 1 µM): 94%

C[C@@H](c1ccc(-n2cnc3c(N)ncnc32)cc1)N1CCc2nn(C)c(Cc3ccccc3)c2C1=O
remaining binding (binding, competition with immobilised ligand; 0.1 µM): 100%

N[C@H]1CCN(c2nccc(-c3cnn4ncccc34)n2)C1
remaining binding (binding; 1 µM): 85%

CC(=O)N1CCC(c2ccc(C(=O)NC3=NCCN3)cc2C(F)(F)F)CC1
remaining binding (cell-free assay, competition with immobilised ligand; 1 µM): 100%

CCN1CCN(Cc2ccc(C(=O)Nc3ccc(C)c(Oc4ccc5c(c4)CC(=O)N5)c3)cc2C(F)(F)F)CC1
remaining binding (binding, competition with immobilised ligand; 1 µM): 77%

Cc1cc(NC(=O)c2cccc(S(F)(F)(F)(F)F)c2)cc(-n2ccn3nc(-c4cccnc4)cc23)c1
remaining binding (cell-free assay, competition with immobilised ligand; 1 µM): 100%

C[C@@H]1CCN(c2nccc(-c3cnn4ncccc34)n2)C1
remaining binding (binding; 1 µM): 72%

Cn1nc(C(F)(F)F)cc1-c1cnc(N2CCc3cc(S(=O)(=O)Nc4c(F)cc(Cl)cc4F)cc(N4CCCC4=O)c32)nc1
remaining binding (cell-free assay, competition with immobilised ligand; 1 µM): 89%

O=C(NCCCN1CCOCC1)c1ccc(Nc2ncc(Cl)c(-c3ccc(Cl)s3)n2)cc1
remaining binding (binding, competition with immobilised ligand; 1 µM): 29%

CN(C)c1nccc(-c2cnn3ncccc23)n1
remaining binding (binding; 1 µM): 79%

CCC(=O)N[C@H]1CC[C@@H](C(=O)N(C)c2ccc(-c3nc4ccccc4o3)cc2)C1
remaining binding (cell-free assay, competition with immobilised ligand; 1 µM): 91%

CC(C)(C)c1ccc(-c2nc(CBr)nn2-c2cccc(O)c2)cc1
remaining binding (cell-free assay, competition with immobilised ligand; 10 µM): 93%

COc1ccc2c(c1)O[C@@H](c1ccc(OC)c(OC)c1)C[C@H]2NC(=O)C1(c2ccc3c(c2)OC(F)(F)O3)CC1
remaining binding (cell-free assay, competition with immobilised ligand; 1 µM): 79%

CN(C)c1nccc(-c2cnc3ncccn23)n1
remaining binding (binding; 1 µM): 70%

COc1cnc(Nc2cccc(S(N)(=O)=O)c2)nc1N1CCN(c2ccccc2)CC1
remaining binding (binding, competition with immobilised ligand; 1 µM): 81%

c1cncc(-c2cccc(Nc3nccc(NC4CCCCC4)n3)c2)c1
remaining binding (binding, competition with immobilised ligand; 10 µM): 27%

O=C(NCC1CCOCC1)c1n[nH]cc1NC(=O)c1c(F)cccc1F
remaining binding (binding, competition with immobilised ligand; 1 µM): 100%

Nc1ncc2c(n1)-c1c([nH]c3ccc(C#CC4CC4)cc13)CCCC2
remaining binding (binding, competition with immobilised ligand; 1 µM): 80%

Cc1cc(-n2nc(Cc3cc(F)cc(C(F)(F)F)c3)nc2C)ccc1C(N)=O
remaining binding (cell-free assay, competition with immobilised ligand; 1 µM): 99%

COc1ccnn2ncc(-c3ccnc(N(C)C)n3)c12
remaining binding (binding; 1 µM): 96%

C[C@@H]1CN(c2ccc3ncc(-c4ccc5[nH]nc(C6CC6)c5c4)n3n2)C[C@H](C)O1
remaining binding (binding, competition with immobilised ligand; 50 nM): 100%

F[C@@H]1CCN(c2nccc(-c3cnn4ncccc34)n2)C1
remaining binding (binding; 1 µM): 91%

O=C(c1ccc(Nc2ncc(Cl)c(-c3ccc(Cl)s3)n2)cc1)N1CCC(N2CCCC2)CC1
remaining binding (binding, competition with immobilised ligand; 1 µM): 2.3%
